# According to ChEMBL document CHEMBL1133115, “Synthesis, biological evaluation, and conformational analysis of A-ring diastereomers of 2-methyl-1,25-dihydroxyvitamin D(3) and their 20-epimers: unique activity profiles depending on the stereochemistry of the A-ring and at C-20” (2000):
# Several values for one entry are separate records, joined by “and”; a condition that tells them apart may be missing. Equal values may be shown once.
# Experiments:
# HL-60 [1] = test: Differentiation inducing effect on HL-60 cells; format: functional, Homo sapiens
# Method in brief: (§1)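 Line 1 is binding to bovine thymus vitamin D receptor. Lines 3 and 6 are differentiation induction in HL-60 cells.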
# Rattus norvegicus [2] = species on record: Rattus norvegicus; test: Bone calcium-mobilizing (BCM) activity at 260 pmol/day *7day in vitamin D deficient rats on a low-calcium diet ([…]); format: functional
# Method in brief: (§2)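 Vitamin D-deficient rats on a low-calcium diet were given the analogue intraperitoneally once daily for 7 consecutive days during the last week, in propylene glycol/ethanol (95:5). Controls received vehicle only. Serum calcium (mg/100 mL) was measured 24 h after the last dose, with 5-6 rats/group. Results are mean ± SEM, compared with control by Student's t-test.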
# Rattus norvegicus [3] = species on record: Rattus norvegicus; test: Bone calcium-mobilizing (BCM) activity at 500 pmol/day/7days in vitamin D deficient rats on a low calcium diet (0.02% Ca); format: functional; method in brief: as §2
# [4] = biological target: T1, Vitamin D3 receptor (Bos taurus) (UniProt Q28037); test: Binding affinity for bovine thymus vitamin D3 receptor; method in brief: as §1
# T1 sequence (whole entry): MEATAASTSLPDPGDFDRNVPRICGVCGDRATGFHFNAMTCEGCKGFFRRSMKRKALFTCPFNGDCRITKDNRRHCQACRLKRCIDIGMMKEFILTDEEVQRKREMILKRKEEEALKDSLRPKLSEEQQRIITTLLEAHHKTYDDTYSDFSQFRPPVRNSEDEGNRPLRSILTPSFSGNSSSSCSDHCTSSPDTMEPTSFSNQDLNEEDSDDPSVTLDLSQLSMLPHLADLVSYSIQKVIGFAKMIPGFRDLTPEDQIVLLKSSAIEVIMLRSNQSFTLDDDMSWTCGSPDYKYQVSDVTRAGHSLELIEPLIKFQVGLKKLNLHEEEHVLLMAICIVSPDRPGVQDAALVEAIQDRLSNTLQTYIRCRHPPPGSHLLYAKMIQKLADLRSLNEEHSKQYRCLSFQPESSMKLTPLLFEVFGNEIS
# [5] = test system: Vitamin D-binding protein (Bos taurus); test: Binding affinity for calf serum vitamin D-binding protein
# Rattus norvegicus [6] = species on record: Rattus norvegicus; test: evaluated for increasing effect of serum calcium level in normal rats(Ca); format: functional
# Method in brief: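 Normal male Sprague-Dawley rats were used to measure elevation of serum calcium level. Potency is expressed relative to 1α,25-dihydroxyvitamin D3, which is set at 100.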
# HL-60 [7] = test: evaluated for differentiation inducing effect on HL-60 cells, relative potency with respect to 1-alpha, 25-Dihydroxyvitamin D3; format: functional, Homo sapiens; method in brief: as §1
# Rattus norvegicus [8] = species on record: Rattus norvegicus; test: Bone Calcium-Mobilizing (BCM) activity (260 pmol/day/7 days) in Vitamin D-Deficient Rats on a Low-Calcium Diet; format: functional; method in brief: as §2
# Rattus norvegicus [9] = species on record: Rattus norvegicus; test: Bone Calcium-Mobilizing (BCM) activity (260 pmol/day/7 days) in Vitamin D-Deficient Rats on a Low-Calcium Diet (0.02% Ca diet); format: functional; method in brief: as §2
SMILES,Relative potency (HL-60 [1]),BCM serum Ca (Rattus norvegicus [2]) [mg 100ml-1],BCM serum Ca (Rattus norvegicus [3]) [mg 100ml-1],Relative potency (Rattus norvegicus [6]),also measured
C=C1/C(=C\C=C2/CCC[C@]3(C)[C@@H]([C@@H](C)CCCC(C)(C)O)CC[C@@H]23)C[C@H](O)[C@@H](C)[C@H]1O (stereo in doubt; form 2) [listing 1 of 2 here],3,4.1,3.8,–,–
C=C1/C(=C\C=C2/CCC[C@]3(C)[C@@H]([C@H](C)CCCC(C)(C)O)CC[C@@H]23)C[C@H](O)[C@H](C)[C@H]1O (stereo in doubt; form 2),0.5,3.9,3.9,–,–
C=C1/C(=C\C=C2/CCC[C@]3(C)[C@@H]([C@@H](C)CCCC(C)(C)O)CC[C@@H]23)C[C@H](O)[C@@H](C)[C@H]1O (stereo in doubt; form 1) [listing 1 of 2 here],–,–,–,–,Relative potency [4]: 7; Relative potency [5]: < 0.3
C=C1/C(=C\C=C2/CCC[C@]3(C)[C@@H]([C@@H](C)CCCC(C)(C)O)CC[C@@H]23)C[C@H](O)[C@@H](C)[C@H]1O (stereo in doubt; form 1) [listing 2 of 2 here],190,4.4,4.4,19,–
C=C1/C(=C\C=C2/CCC[C@]3(C)[C@@H]([C@@H](C)CCCC(C)(C)O)CC[C@@H]23)C[C@H](O)[C@@H](C)[C@@H]1O (stereo in doubt; form 1) [listing 1 of 2 here],6,4.4,4.3,–,–
C=C1/C(=C\C=C2/CCC[C@]3(C)[C@@H]([C@H](C)CCCC(C)(C)O)CC[C@@H]23)C[C@H](O)[C@H](C)[C@@H]1O (stereo in doubt; form 1),–,4.2,4.1,–,–
C=C1/C(=C\C=C2/CCC[C@]3(C)[C@@H]([C@H](C)CCCC(C)(C)O)CC[C@@H]23)C[C@@H](O)[C@H](C)[C@@H]1O (stereo in doubt; form 2),59000,<5.8,<7.8,655,–
C=C1/C(=C\C=C2/CCC[C@]3(C)[C@@H]([C@@H](C)CCCC(C)(C)O)CC[C@@H]23)C[C@H](O)[C@@H](C)[C@@H]1O (stereo in doubt; form 2) [listing 1 of 2 here],–,–,–,–,Relative potency [4]: 0.3; Relative potency [5]: 21
C=C1/C(=C\C=C2/CCC[C@]3(C)[C@@H]([C@H](C)CCCC(C)(C)O)CC[C@@H]23)C[C@@H](O)[C@@H](C)[C@@H]1O (stereo in doubt; form 2),10,4.1,<5,2,–
C=C1/C(=C\C=C2/CCC[C@]3(C)[C@@H]([C@H](C)CCCC(C)(C)O)CC[C@@H]23)C[C@@H](O)[C@H](C)[C@@H]1O (stereo in doubt; form 1),200,<6,–,400,–
C=C1/C(=C\C=C2/CCC[C@]3(C)[C@@H]([C@H](C)CCCC(C)(C)O)CC[C@@H]23)C[C@@H](O)[C@H](C)[C@H]1O (stereo in doubt; form 1),3,4.8,4.7,–,–
C=C1/C(=C\C=C2/CCC[C@]3(C)[C@@H]([C@@H](C)CCCC(C)(C)O)CC[C@@H]23)C[C@H](O)[C@@H](C)[C@@H]1O (stereo in doubt; form 1) [listing 2 of 2 here],–,–,–,–,Relative potency [4]: < 0.1; Relative potency [5]: < 0.3
C=C1/C(=C\C=C2/CCC[C@]3(C)[C@@H]([C@H](C)CCCC(C)(C)O)CC[C@@H]23)C[C@@H](O)[C@@H](C)[C@H]1O (stereo in doubt; form 2),1.5,<5,<4.9,–,–
C=C1/C(=C\C=C2/CCC[C@]3(C)[C@@H]([C@H](C)CCCC(C)(C)O)CC[C@@H]23)C[C@@H](O)[C@H](C)[C@H]1O (stereo in doubt; form 2),1,4.4,4.3,–,–
C=C1/C(=C\C=C2/CCC[C@]3(C)[C@@H]([C@@H](C)CCCC(C)(C)O)CC[C@@H]23)C[C@H](O)[C@@H](C)[C@H]1O (stereo in doubt; form 2) [listing 2 of 2 here],–,–,–,–,Relative potency [4]: 0.8; Relative potency [5]: 1300
C=C1/C(=C\C=C2/CCC[C@]3(C)[C@@H]([C@H](C)CCCC(C)(C)O)CC[C@@H]23)C[C@H](O)[C@H](C)[C@H]1O (stereo in doubt; form 1),1,4.3,4.4,–,–
C=C1/C(=C\C=C2/CCC[C@]3(C)[C@@H]([C@@H](C)CCCC(C)(C)O)CC[C@@H]23)C[C@H](O)[C@@H](C)[C@@H]1O (stereo in doubt; form 2) [listing 2 of 2 here],1.5,<5.2,<5.4,–,–
C=C1/C(=C\C=C2/CCC[C@]3(C)[C@@H]([C@H](C)CCCC(C)(C)O)CC[C@@H]23)C[C@H](O)[C@H](C)[C@@H]1O (stereo in doubt; form 2),730,<4.6,4.6,144,–
C=C1/C(=C\C=C2/CCC[C@]3(C)[C@@H]([C@H](C)CCCC(C)(C)O)CC[C@@H]23)C[C@@H](O)[C@@H](C)[C@H]1O (stereo in doubt; form 1),–,4.9,5,–,Relative potency (HL-60 [7]): 1
C=C1/C(=C\C=C2/CCC[C@]3(C)[C@@H]([C@H](C)CCCC(C)(C)O)CC[C@@H]23)C[C@@H](O)C[C@@H]1O [CALCITRIOL],100,<5.5,–,100,Relative potency [4]: 100; BCM serum Ca (Rattus norvegicus [8]): <5.5 mg 100ml-1 and <5.4 mg 100ml-1 and <6 mg 100ml-1 and <6.1 mg 100ml-1; BCM serum Ca (Rattus norvegicus [9]): 6.8 mg 100ml-1
C=C1/C(=C\C=C2/CCC[C@]3(C)[C@@H]([C@H](C)CCCC(C)(C)O)CC[C@@H]23)C[C@@H](O)[C@@H](C)[C@@H]1O (stereo in doubt; form 1),2600,4.6,4.4,115,–
